Hits are enriched below; roughly 2.4% of the tested compounds scored in any of these assays.
Ecoli rRNA inh = selective bacterial rRNA inhibition in E. coli; actives 1.6% (n = 350,000); E. coli WT GFP vs humanized-ribosome RFP mutants, fluorescence, 24 h; hits give low values; DMSO median 0, no signal -100; GFP signal change (wild-type ribosome), % (test concentration not listed);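 active = significant combined selectivity score with lowered wild-type GFP, culture density cut under 30%, mutant RFP and density less affected; inactive = any of these conditions unmet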
ARNT TACC3 PPI = disrupts binding between human ARNT and TACC3; Q9Y6A5; actives 0.66% (n = 390,000); AlphaScreen His-ARNT PAS-B/GST-TACC3 binding, luminescence; TACC3 fragment carries E629A point mutation; inhibition, % at 9.99 µM;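 active = mean inhibition of replicates at least 50% and at least half of replicates each reaching 50%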
PGC1a acetyl inh = lowers PGC1a acetylation signal in U2OS cells; inhibition, % at 15.6 µM; AID 651687; AlphaScreen anti-acetyl-lysine; with virally co-expressed GCN5 acetyltransferase; actives 0.17% (n = 350,000);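 active = every replicate shows inhibition of at least 40%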
CASP6 VEID inh = inhibitors of human caspase-6 | purified caspase-6, Z-VEID-R110 cleavage fluorescence | P55212 | AID 686996 | actives 0.53% (n = 350,000) | inhibition, % at 12.5 µM;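 active = mean inhibition across replicates at least about 35%, with every replicate also reaching that limit, limit read from the data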
Target sequence (P55212 24-179 limits assumed): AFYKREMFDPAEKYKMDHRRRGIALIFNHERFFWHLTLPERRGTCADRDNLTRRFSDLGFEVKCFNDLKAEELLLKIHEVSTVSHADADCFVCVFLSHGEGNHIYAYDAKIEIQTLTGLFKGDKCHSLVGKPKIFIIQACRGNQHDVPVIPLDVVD
Target sequence (P55212 194-293 limits assumed): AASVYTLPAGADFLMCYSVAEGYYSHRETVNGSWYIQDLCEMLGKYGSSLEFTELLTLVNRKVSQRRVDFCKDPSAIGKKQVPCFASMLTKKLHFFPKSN
ERAP1 HTS inh = blocks human ERAP1 aminopeptidase activity; Q9NZ08; recombinant ERAP1, Leu-AMC fluorescence, 60 min; inhibition, % at 10.7 µM; actives 0.15% (n = 340,000); AID 652197;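 active = mean replicate inhibition of at least 30%, or all replicates individually reaching that 30% level; inactive = mean below 30% and not every replicate reaching it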
S100A4 MyoIIA = S100A4-myosin IIA interaction inhibition; P26447; actives 0.14% (n = 360,000); S100A4/TAMRA-MyoIIA peptide fluorescence polarization; inhibition, % at 10.7 µM;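 active = mean inhibition of at least 70% across replicates, with every replicate also reaching that level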
Target sequence (P26447 whole entry, looked up): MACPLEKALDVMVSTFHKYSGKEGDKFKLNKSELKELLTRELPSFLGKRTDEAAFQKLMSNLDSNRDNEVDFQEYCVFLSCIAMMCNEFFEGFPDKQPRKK
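Test system: S100A4 monomer protein; Medium: HEPES pH 7.2 with CaCl2, KCl, NaCl, DTT, Triton; Probe or stimulus: TAMRA-labelled myosin IIA heavy-chain peptide probe, 5 nM; Doses: one dose per compound; Times: polarization read 5 min after assay mix addition, stable 5–60 min; Benchmarks: neutral control DMSO, positive control TFP.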
Hits are given with their value.

What do the screens show for `CCN(c1ccc(NC(=O)COC(=O)c2ccc(C)s2)cc1)C(C)C`?
Ecoli rRNA inh: -27.2; ARNT TACC3 PPI: inactive; PGC1a acetyl inh: inactive; CASP6 VEID inh: inactive; ERAP1 HTS inh: inactive; S100A4 MyoIIA: inactive

What do the screens show for `Cc1ccc(S(=O)(=O)n2nc(C)cc2N)cc1`?
Ecoli rRNA inh: inactive; ARNT TACC3 PPI: inactive; PGC1a acetyl inh: inactive; CASP6 VEID inh: inactive; ERAP1 HTS inh: inactive; S100A4 MyoIIA: inactive

Results for Cc1cc2c(cc1S(=O)(=O)N1CCN(c3ccccc3F)CC1)OCC(=O)N2 ?
Ecoli rRNA inh: inactive; ARNT TACC3 PPI: 15.2; PGC1a acetyl inh: inactive; CASP6 VEID inh: inactive; ERAP1 HTS inh: inactive; S100A4 MyoIIA: inactive

How did COc1cc(C(=O)NC(CCSC)C(=O)OCc2cc([N+](=O)[O-])cc3c2OCOC3)cc(OC)c1OC (stereo unspecified) do in these assays?
Ecoli rRNA inh: inactive; ARNT TACC3 PPI: inactive; CASP6 VEID inh: 36; ERAP1 HTS inh: inactive; S100A4 MyoIIA: inactive

How did C/C(=N\S(=O)(=O)c1ccc(C)cc1)N1CCN(S(=O)(=O)c2ccccc2)C1C(C)C (stereo unspecified) do in these assays?
Ecoli rRNA inh: -27; ARNT TACC3 PPI: inactive; PGC1a acetyl inh: inactive; CASP6 VEID inh: inactive; ERAP1 HTS inh: inactive; S100A4 MyoIIA: inactive

What do the screens show for `COc1ccc(NC(=O)N(C)C[C@H]2Oc3c(NS(=O)(=O)c4ccc(F)cc4)cccc3C(=O)N([C@@H](C)CO)C[C@H]2C)cc1`?
Ecoli rRNA inh: inactive; ARNT TACC3 PPI: inactive; PGC1a acetyl inh: inactive

Results for C[C@H](CO)N1C[C@H](C)[C@H](CN(C)C(=O)Nc2cccc3ccccc23)Oc2ccc(NC(=O)c3ccncc3)cc2C1=O ?
Ecoli rRNA inh: inactive; PGC1a acetyl inh: inactive

Results for CC[C@@H]1CC=CC[C@H](C)Oc2ccccc2C(=O)N(C)[C@@H](Cc2ccccc2)C(=O)N1 (mixture of isomers) ?
Ecoli rRNA inh: inactive

What do the screens show for `O=C(Cc1c(Cl)cccc1Cl)Nc1cccnc1`?
Ecoli rRNA inh: inactive; ARNT TACC3 PPI: inactive; CASP6 VEID inh: inactive; ERAP1 HTS inh: inactive; S100A4 MyoIIA: inactive

What do the screens show for `C[C@@H]1CCCCO[C@@H](CN(C)Cc2ccc(C(=O)O)cc2)[C@H](C)CN([C@@H](C)CO)C(=O)c2cc(NC(=O)Nc3cccc4ccccc34)ccc2O1`?
Ecoli rRNA inh: inactive; ARNT TACC3 PPI: inactive; PGC1a acetyl inh: inactive; CASP6 VEID inh: inactive; ERAP1 HTS inh: inactive; S100A4 MyoIIA: inactive

How did CCOc1cc(-c2nc3ccccc3s2)ccc1O do in these assays?
Ecoli rRNA inh: -35; ARNT TACC3 PPI: inactive; PGC1a acetyl inh: inactive; CASP6 VEID inh: inactive; ERAP1 HTS inh: inactive; S100A4 MyoIIA: inactive

How did CSc1c(-c2ccccn2)c(N)nn1C(=O)C1CCC1 do in these assays?
ARNT TACC3 PPI: inactive; PGC1a acetyl inh: inactive; CASP6 VEID inh: inactive; ERAP1 HTS inh: inactive; S100A4 MyoIIA: inactive

How did Cc1cnc(NC(=O)c2ccc3c(c2)OCCO3)s1 do in these assays?
Ecoli rRNA inh: inactive; ARNT TACC3 PPI: inactive; PGC1a acetyl inh: inactive; CASP6 VEID inh: 36.2; ERAP1 HTS inh: inactive; S100A4 MyoIIA: inactive

How did COc1ccccc1C(=O)NNC(=O)C12CC3CC(CC(C3)C1)C2 do in these assays?
Ecoli rRNA inh: inactive; ARNT TACC3 PPI: inactive; PGC1a acetyl inh: inactive; CASP6 VEID inh: inactive; ERAP1 HTS inh: inactive; S100A4 MyoIIA: inactive

Results for O=C(/C=C/c1cccs1)N1CCC2(CC1)Oc1ccc(Cl)cc1C(=O)C21CC(c2ccccc2)=NO1 (stereo unspecified) ?
Ecoli rRNA inh: inactive; ARNT TACC3 PPI: 24; ERAP1 HTS inh: inactive; S100A4 MyoIIA: inactive

How did CCCN(C)C[C@H]1Oc2ncc(-c3cccc(C#N)c3)cc2C(=O)N([C@@H](C)CO)C[C@@H]1C do in these assays?
Ecoli rRNA inh: inactive; ARNT TACC3 PPI: inactive; PGC1a acetyl inh: inactive; CASP6 VEID inh: inactive; ERAP1 HTS inh: inactive; S100A4 MyoIIA: inactive

What do the screens show for `Cc1ccc(NS(=O)(=O)c2cccc(C(=O)NC3CC3)c2)c(C)c1`?
Ecoli rRNA inh: inactive; ARNT TACC3 PPI: inactive; CASP6 VEID inh: inactive; ERAP1 HTS inh: inactive; S100A4 MyoIIA: inactive

Results for Cc1c2cc(O)c(=O)cc-2oc2cc(O)c(O)cc12 ?
Ecoli rRNA inh: inactive; PGC1a acetyl inh: inactive; CASP6 VEID inh: 92; ERAP1 HTS inh: inactive; S100A4 MyoIIA: 180

High-throughput results from PubChem.
